The values that follow come from article PMC11162967 (International Journal of Nanomedicine, 2024).

In brackets after ≈: the same amount, converted by molar mass.

One data set can be described thus: Saturated solubility. It counts as physicochemical. As to conditions: ultrapure water. The method, boiled down:
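Excess test material added to 5 mL ultrapure water, shaken 24 h at 37°C. Undissolved drug removed by centrifugation (12,000 rpm, 30 min) and 0.22 μm filtration. Filtrate concentration measured by HPLC. n=3, mean ± SD.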

In data set [1] the test system is Caco-2 cells. The data set is described as follows: Cytotoxicity study on Caco-2 cells. It counts as cell-based. To be noted: under the experimental conditions (Figure S4).
For data set [2], the system named is Caco-2 cells. As to the kind of experiment: Cellular uptake in Caco-2 cell monolayer. It counts as in vitro ADME. As to conditions: Caco-2, 30 μM luteolin, 37°C, 4 h.
Another data set deals with HUA model mice. The data set is described as follows: Anti-hyperuricemia study in HUA mice model. It counts as in vivo, ICR mice. To be noted: oral 30 mg/kg luteolin for 2 weeks, compared with HUA group. The method, boiled down:
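Male ICR mice, n=8 per group. Hyperuricemia induced by daily intraperitoneal potassium oxonate 300 mg/kg plus hypoxanthine 300 mg/kg in normal saline for seven consecutive days. Test compound given by gavage in normal saline at 30 mg/kg luteolin-equivalent for 2 weeks, including 1-week pretreatment. Vehicle and febuxostat 10 mg/kg (oral, one week) controls. Serum uric acid measured by commercial kit at end; one-way ANOVA.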

Data set [3] concerns Caco-2 cells. The data set is described as follows: Cellular uptake mechanisms with endocytosis inhibitors. It counts as in vitro ADME. The method, boiled down:
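Caco-2 cells seeded at 2.5×10^4 per well, cultured 14 days. Then rinsed and given test compound at 30 μM luteolin, 4 h at 37°C. Washed, lysed by ultrasonication, luteolin by HPLC normalised to BCA protein. Compared with uninhibited control.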

The nature of a further data set: In vitro dissolution. To be noted: 37°C. It counts as physicochemical.

The term solubility denotes the dissolved amount per volume that the medium holds. `O=c1cc(-c2ccc(O)c(O)c2)oc2cc(O)cc(O)c12` [LUT, Luteolin] yielded a solubility at 24 h in the data set “Saturated solubility” of 0.94 ± 0.07 µg/mL (≈ 3.28 µM). Further, in the data set with Caco-2 cells [1], the “viability of Caco-2 cells” value is “did not affect the viability”. Also, the cellular uptake in the data set with Caco-2 cells [2] is given as 25.89 ± 4.94 μg luteolin/mg cellular protein. Also, the “serum UA level reduction” value in the data set with HUA model mice came out at 51.67%. Also, in the data set with Caco-2 cells [3] (Caco-2 pretreated with inhibitor 1 h), the “effect of chlorpromazine, indomethacin, or colchicine on cellular uptake” value was “no significant change”. For the same molecule, in the data set on Caco-2 cells [3] (Caco-2 pretreated with sodium azide 650 μg/mL 1 h), the “effect of sodium azide on cellular uptake” value is “significantly reduced”. The “drug dissolved (cumulative dissolution)” value is 25.78% in “In vitro dissolution” (SGF pH 1.2 with 0.5% Tween 80, within 3 min) and 48.47% in “In vitro dissolution” (SIF pH 6.8 with 0.5% Tween 80, within 3 min).
